Series [1] relates to MPTP-treated parkinsonian macaques. The series can be described thus: L-Dopa responses of the parkinsonian macaques. In kind it is in vivo, Macaca Mulatta and Fascicularis.
Series [2] shares this test system. The series can be described thus: PDE9i - L-DOPA co-administration trial in MPTP parkinsonian macaques. In kind it is in vivo, Macaca Mulatta and Fascicularis. The following applies: L-DOPA suboptimal dose s.c. alone, typical average.
The nature of series [3]: Plasma pharmacokinetics in awake macaques. The following applies: suboptimal L-DOPA + PDE9i 5 mg/kg vs PDE9i vehicle. Type of series: in vivo, Macaca Mulatta and Fascicularis. The essentials: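 Two awake, chair-trained MPTP-parkinsonian macaques from the behavioural cohort were restrained unsedated. Test compound (s.c., 5 mg/kg, or 0 mg/kg vehicle) was given with each animal's sub-optimal s.c. L-DOPA methyl ester/benserazide dose. Saphenous vascular-port blood was drawn pre-injection and at 60, 120 and 180 min. Each treatment was given twice, and samples were processed in duplicate. Plasma was stored at −80°C for LC/MS.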

Another series deals with PDE 9, 10, and 11. The conditions noted are these: cited from earlier work.
The test system of a further series is PDE 5 and 6. The conditions noted are these: cited from earlier work.
Series [4] relates to L-DOPA-induced abnormal involuntary movements. The following applies: rodents; ref Giorgi et al., 2008; Picconi et al., 2011; cited from earlier work.

Turning to `N[C@@H](Cc1ccc(O)c(O)c1)C(=O)O` [L-DOPA], the “LID (dyskinesia score at peak-dose effect of L-dopa)” value was determined as 13 in series [1] (monkey 1, scale 0 to 27); 11.5 in series [1] (monkey 2, scale 0 to 27); 10 in series [1] (monkey 3, scale 0 to 27); 9 in series [1] (monkey 4, scale 0 to 27); 7 in series [1] (monkey 5, scale 0 to 27); 11 in series [1] (monkey 6, scale 0 to 27). For the same compound, the “MDS ON (motor disability score at the peak-dose effect of L-dopa)” value turned out to be 1.5 in series [1] (monkey 1, scale 0 to 39, MDS OFF 17); 1.5 in series [1] (monkey 2, scale 0 to 39, MDS OFF 17); 3.5 in series [1] (monkey 3, scale 0 to 39, MDS OFF 19); 4.5 in series [1] (monkey 4, scale 0 to 39, MDS OFF 22); 8.5 in series [1] (monkey 5, scale 0 to 39, MDS OFF 23); 3.5 in series [1] (monkey 6, scale 0 to 39, MDS OFF 23.5). Moreover, in series [2], the “response duration ("on" state)” value is about 100 min. Moreover, the “plasma levels of L-DOPA with PDE9i addition” value in series [3] is “remained unchanged”.
Turning to `CCCOc1ccccc1-c1nc2nn[nH]c2c(=O)[nH]1` [zaprinast], the “affinity for PDE 9, 10, and 11” value with PDE 9, 10, and 11 is “weak”. The “affinity for PDE 5 and 6” value with PDE 5 and 6 is reported as “moderate”. In addition, the “L-DOPA-induced abnormal involuntary movements” value in series [4] is listed as “reduction of L-DOPA-induced abnormal involuntary movements”.

The record behind these values is paper PMC11698471 (Neuropharmacology, 2022).
